Assay outcomes from PubChem.
This is a sample that favours compounds with a hit; in the whole collection about 3.3% have one here.
NRP1-CendR mod – modulators of CendR peptide binding to NRP-1, primary screen, biochemical, fluorescence polarization, uHTS. Neuropilin-1 (Homo sapiens), O14786. inhibition, % at 25 µM. 360,000 tested, 0.85% active. FAM-RPARPAR peptide binding to NRP-1. AID 602438, 2012;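 active = inhibition or corrected inhibition above about 18%, plus a signal ratio from 0.5 to 1.5, limit read from the data, passing the limit was not always enough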
ABCB6 inh MLPCN – ABCB6 transporter inhibitors, primary screen, K562-ABCB6 cells, flow cytometry, MLPCN library; K562-ABCB6 porphyrin accumulation, 1 h; stronger effect = lower value; ATP-binding cassette sub-family B member 6 (Homo sapiens), Q9NP58; fluorescence ratio to DMSO, % at 10 µM; 360,000 tested, 0.19% active;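 active = fluorescence ratio to DMSO below 75%, the collection mean minus 3 SD; inconclusive = too few cells collected in the well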;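 note: signal is porphyrin accumulated inside mitochondria; lower ratio means ABCB6 inhibition with less porphyrin fluorescence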
Arr AP2 block – inhibitors of beta-arrestin/AP2 binding, primary screen, biochemical, GPCR trafficking, flow cytometry; beta-arrestin 1 C-terminal peptide binding to AP2 beta2-adaptin appendage (human); FITC-arrestin peptide / GST-AP2 beads; AP2 beta2 appendage carries R879A mutation; inhibition, % at 10 µM; 340,000 tested, 0.31% active; AID 504490, 2011;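 active = inhibition above a set limit, near 3 SD of compounds lacking own fluorescence, cut at about 54% in these data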
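System: GST-AP2 R879A glutathione beads | Also added: FITC-arrestin peptide, 50 nM | Times: 12 min plus 1 h, RT | Signal: Bead flow cytometry, FITC channel | Buffer or medium: PBS with 0.05% Tween 20 and 0.1% BSA | Read-out basis: Percent drop in bead-associated FITC signal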
Exocytosis inh – LAMP-1 surface exposure blockers, TALL-104 cells – cell-based, flow cytometry, MLPCN library, primary screen; TALL-104 LAMP-1 surface exposure; cells stimulated with thapsigargin and PMA; inhibition, % at 10 µM; 360,000 tested, 0.66% active;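 active = inhibition above about 55%, limit read from the data; inconclusive = no clear call, values can overlap the other calls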
ATG4B inhibitor – ATG4B protease inhibitors, primary screen, biochemical, fluorescence, uHTS; Cysteine protease ATG4B (Homo sapiens), Q9Y4P1; ATG4B cleavage of LC3-PLA2, NBD-HPC fluorescence, 1 h; inhibition, % at 8.33 µM; 340,000 tested, 0.51% active; AID 504462, 2011; in the data active = inhibition above about 40%
Target sequence (Q9Y4P1 whole entry, looked up): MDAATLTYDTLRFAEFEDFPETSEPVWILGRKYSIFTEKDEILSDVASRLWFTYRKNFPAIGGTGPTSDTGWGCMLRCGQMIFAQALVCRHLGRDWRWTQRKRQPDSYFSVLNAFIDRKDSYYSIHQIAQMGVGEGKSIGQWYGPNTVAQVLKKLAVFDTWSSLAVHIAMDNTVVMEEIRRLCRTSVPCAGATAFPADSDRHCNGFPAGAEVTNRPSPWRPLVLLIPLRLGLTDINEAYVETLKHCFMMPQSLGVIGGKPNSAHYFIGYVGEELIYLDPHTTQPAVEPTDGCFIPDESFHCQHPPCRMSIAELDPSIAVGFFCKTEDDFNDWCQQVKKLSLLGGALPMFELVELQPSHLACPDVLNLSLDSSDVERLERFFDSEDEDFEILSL
Myeloid diff MLP – induction of myeloid progenitor differentiation, primary screen, cell-based, flow cytometry, MLPCN library. ER-HoxA9 myeloid progenitors, lysozyme-GFP differentiation. calls only at 10 µM. 360,000 tested, 1% active. AID 624256, 2012;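 active = normalized GFP-positive differentiation at or above the plate's own cutoff, the solvent-only control mean plus 3 SD; inconclusive = no clear call, values can overlap the other calls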;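 note: cells exposed to compound for four days before flow analysis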
ABCB6 inh CP1 – ABCB6 transporter inhibitors, confirmation, K562-ABCB6 cells, flow cytometry, cherry pick 1; AID 602430, 2012; K562-ABCB6 porphyrin accumulation, 1 h; stronger effect = lower value; ratio response (% of DMSO), % at 10 µM; 700 tested, under 10 active; shares compounds with ABCB6 inh MLPCN;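 active = repeat-averaged ratio response below 75% of DMSO, the collection mean minus 3 SD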;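 note: median porphyrin fluorescence at 575 nm with 488 nm excitation from mitochondria; lower ratio means less porphyrin signal so ABCB6 inhibition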
K562 vector FC – empty-vector K562 compound effect – cell-based, flow cytometry, cherry pick set 2, counter-screen for ABCB6 inhibitor project, dose response | 25 tested, under 10 active | K562 empty-vector cells, flow cytometry fluorescence, 1 h | shares compounds with ABCB6 inh MLPCN | percent response (fluorescence), % at 100 µM;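 active = compounds whose half-maximal effective concentration is below 100 µM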
Of the large screens only hits and unclear results are named; the others gave an inactive call (follow-up assays come after a bar, where shown).

Cc1ccccc1NC1=C(C(=O)c2ccccc2)N(C)S(=O)(=O)c2ccccc21	none
O=C(Nc1cccc(Oc2ccccc2)c1)C1Cc2c(-c3ccccc3)ccnc2O1 (centres undefined)	none (no result: Arr AP2 block, ATG4B inhibitor) | ABCB6 inh CP1 inactive
COC(=O)C(NC(=O)CCc1nnc2ccc(N3CCC(C)CC3)nn12)C(C)C (centres undefined)	none | ABCB6 inh CP1 inactive
CC(C)CCNC(=O)CCc1nnc2ccc(N3CCC(C)CC3)nn12	none | ABCB6 inh CP1 inactive
CC(C)Nc1nc(NCCOc2ccccc2)c2sccc2n1	none (no result: Arr AP2 block, ATG4B inhibitor)
CCOC(=O)C(C)NC(=O)CCc1nnc2ccc(N3CCC(C)CC3)nn12 (centres undefined)	ABCB6 inh MLPCN 72 | ABCB6 inh CP1 inactive
O=C(O)CN1C(=O)/C(=C\c2cc(Br)ccc2OCc2ccc(F)cc2)SC1=S	none
C/C(=N\OCC(=O)Nn1c(=O)[nH]c2ccccc2c1=O)c1cccs1	none
O=C(Nc1cccc(Oc2ccccc2)c1)C1Cc2c(-c3ccco3)ccnc2O1 (centres undefined)	ABCB6 inh MLPCN 69 (no result: Arr AP2 block, ATG4B inhibitor) | ABCB6 inh CP1 inactive
CCC(C)NC(=O)CCc1nnc2ccc(N3CCC(C)CC3)nn12 (centres undefined)	ABCB6 inh MLPCN 61 | ABCB6 inh CP1 inactive
Cn1c(CN2CCN(C(=O)c3ccccc3)CC2)nc2cc([N+](=O)[O-])ccc21	ABCB6 inh MLPCN 70 | ABCB6 inh CP1 inactive
O=c1c(C(c2ccc(Br)cc2)c2c(O)nc3n(c2=O)CCS3)c(O)nc2n1CCS2	ABCB6 inh MLPCN 74 | ABCB6 inh CP1 inactive
Cc1ccc(S(=O)(=O)N(CC(=O)N/N=C/c2cccc3c2OCCO3)c2ccccc2F)cc1	none
CCC(C)c1c(O)nc(SCC(=O)N2CCCCC2)[nH]c1=O (centres undefined)	ABCB6 inh MLPCN 52 | ABCB6 inh CP1 inactive
CCOC(=O)C1CCN(CC(=O)c2c(C)n(C)c3ccc(OC)cc23)CC1	none
O=C(COC(=O)CNC(=O)c1ccccc1F)Nc1cccnc1Cl	none
CCC1COCCS(=O)(=O)N1Cc1cccc(Cl)c1 (centres undefined)	none
O=C(NC1CCN(Cc2ccc(Cl)cc2)CC1)c1cn(-c2ccccc2)nc1-c1cccnc1	none
Cc1ccc2c(c1)N(CC(=O)NC1CCCC1)C(=O)CO2	none
CC(=O)c1cccc(-c2ccnc3c2CC(C(=O)Nc2cccc(N(C)C)c2)O3)c1 (centres undefined)	none (no result: Arr AP2 block, ATG4B inhibitor) | ABCB6 inh CP1 inactive
Cc1ccc(S(=O)(=O)CCN2CCC(n3cccc3)CC2)cc1	none
Cc1ccc(NC(=O)c2nc(S(=O)(=O)Cc3ccccc3)ncc2Cl)cc1	ABCB6 inh MLPCN 35, Myeloid diff MLP inconclusive | ABCB6 inh CP1 inactive
Cc1ccc(CN2CC(C(=O)Nc3nnc(SCc4c(Cl)cccc4Cl)s3)CC2=O)cc1 (centres undefined)	none
COc1cc2c(c(OC)c1OC)-c1c(cc(OC)c(OC)c1OC)C[C@H](C)[C@H](C)C2	ABCB6 inh MLPCN 74 | ABCB6 inh CP1 inactive
COc1ccc(/C=C2\SC(=O)N(CCC(=O)Nc3ccccc3)C2=O)cc1OC	none
CCC1=NN2C(=N)/C(=C\c3cccn3-c3ccc(C)cc3C)C(=O)N=C2S1	none
Cc1ccc(S(=O)(=O)Cn2cnnn2)cc1	ABCB6 inh MLPCN 60 | ABCB6 inh CP1 inactive
O=C(NCc1cnn(-c2ccccc2)c1)C1CCC(=O)N(C2CC2)C1 (centres undefined)	none
O=C(O)CN1C(=O)/C(=C\c2ccccc2OCc2ccccc2)SC1=S	none (no result: Arr AP2 block, ATG4B inhibitor)
CCc1ccc(NC(=O)CN2CCN(c3ccc(OC)cc3)CC2)cc1	none
N#CCCN/N=C(\Cc1nc2ccccc2[nH]1)c1ccccc1	ABCB6 inh MLPCN 61 | ABCB6 inh CP1 inactive
O=S(=O)(NCCOc1ccccc1F)c1cccc(Br)c1	none
c1ccc(OCCOCCOc2ccccc2)cc1	none
CCCn1c(SCC(=O)Nc2ccc(C(=O)Nc3ccccc3OC)cc2)n[nH]c1=O	ABCB6 inh MLPCN 68 | ABCB6 inh CP1 inactive
CCOC(=O)c1cc(S(=O)(=O)NCC2CCN(Cc3cccc(C)c3)CC2)cn1C	none
Cc1ccccc1CS(=O)(=O)c1ncc(Cl)c(C(=O)Nc2ccc(F)cc2)n1	ABCB6 inh MLPCN 36, Myeloid diff MLP inconclusive | K562 vector FC inactive
CC(=O)c1cccc(-c2ccnc3c2CC(C(=O)Nc2cccc(Oc4ccccc4)c2)O3)c1 (centres undefined)	none (no result: Arr AP2 block, ATG4B inhibitor) | ABCB6 inh CP1 inactive
COc1ccc(OC)c(S(=O)(=O)N2CCC(C(=O)NCc3ccccn3)CC2)c1	ABCB6 inh MLPCN 73 | ABCB6 inh CP1 inactive
COc1ccc2[nH]c3c(N4CC(C)OC(C)C4)ncnc3c2c1 (centres undefined)	none (no result: NRP1-CendR mod, ABCB6 inh MLPCN, Arr AP2 block, Exocytosis inh, Myeloid diff MLP)
CCN1C(=O)c2ccccc2S(=O)(=O)c2ccc(C(=O)NCCCN(CC(C)C)CC(C)C)cc21	ABCB6 inh MLPCN 66 | ABCB6 inh CP1 inactive
O=c1ccn(Cc2ccccc2)c2ccccc12	NRP1-CendR mod 30, ABCB6 inh MLPCN 72 | ABCB6 inh CP1 inactive
Cn1c(=O)c2c(nc(CN3CCN(C(=O)c4ccco4)CC3)n2Cc2ccccc2F)n(C)c1=O	none
NS(=O)(=O)c1cc(C(=O)N=Nc2c(O)[nH]c3ccccc23)ccc1Cl	none
N#Cc1ccc(-c2ccc(OCC(=O)NCCCN3CCCC3=O)cc2)cc1	none
CCOC(=O)Nc1sc2c(c1C(=O)OCC)CCC2	none
CC1CCN(c2ccc3nnc(CCC(=O)N4CCCCC4)n3n2)CC1	Myeloid diff MLP inconclusive | ABCB6 inh CP1 inactive
CCc1ccc(CCC(=O)Nc2sc(C)c(C)c2C(=O)OC)o1	ABCB6 inh MLPCN 69 | ABCB6 inh CP1 inactive
O=C(NCCc1csc(-c2cccnc2)n1)c1ccc(Cl)cc1	ABCB6 inh MLPCN 74 | ABCB6 inh CP1 inactive
CC(Sc1nc2ccccc2c(=O)n1C)C(=O)N(C)C1CCCCC1 (centres undefined)	ABCB6 inh MLPCN 74 | ABCB6 inh CP1 inactive
